Source: PMC7688577 (FASEB journal : official publication of the Federation of …, 2020)

Tests used:
[1] = target: P23H rhodopsin fused with Renilla luciferase (Mus musculus, UniProt P15409, P23H); assay: Rluc reporter assay in Hek293; assay type: cell-based; details: for Rluc assay Hek293 (RHO^P23H-Rluc) Efficacy: DMSO = 0%, 1 mM Evans Blue = -100%; for EC50: read-out: Rluc assay Hek293 (RHO^P23H-Rluc) EC50, 24 h treatment, dose response
[2] = target: T1, P23H rhodopsin (Mus musculus, UniProt P15409, P23H); assay: Non-radioactive pulse-chase assay in NIH3T3; assay type: cell-based; details: 10 μM; for Rate of Rho^P23H degradation (Pulse-chase): NIH3T3(RHO^P23H/GFP) cells, 24 h chase, vs DMSO control
Outline: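 Non-radioactive pulse-chase. Cells (3 × 10⁵/well, 24-well) were grown overnight, starved in Met-free DMEM for 1 h, then pulsed with 50 μM L-AHA for 4 h (50 μM Met as negative control). Chase was 24 h in DMEM with 2 mM Met ± 10 μM test compound. Lysates (200 μg) were clicked with 5 μM BTN-sDIBO for 1 h at 37 °C, immunoprecipitated with 1D4, eluted at pH 2.8, dot-blotted and probed with HRP-streptavidin. Values normalized to DMSO on the same membrane; N=3, unpaired two-tailed t-test.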

[3] = target: T1, P23H rhodopsin; assay: Image-based; assay type: cell-based; details: for Image-based assay NIH3T3 (RHO^P23H/GFP) Efficacy: DMSO = 0%, secondary antibody only = -100%; for EC50: read-out: Image-based assay NIH3T3 (RHO^P23H/GFP) EC50, 24 h treatment, 8-10 doses
[4] = test system: RHO transcripts; assay: qPCR of RHO transcripts in NIH3T3; assay type: cell-based, mouse; details: 10 μM; for Rho mRNA level (qPCR): NIH3T3(RHO^P23H/GFP) cells, vs DMSO control; for Rho mRNA level (qPCR) / WT and P23H rhodopsin transcripts in comparison to DMSO control: 24 h
Outline: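 NIH3T3 cells stably expressing WT or P23H rhodopsin (GFP lines) were seeded in 24-well plates at 2.5×10⁵ cells/well and cultured overnight at 37 °C, 5% CO₂. They were then exposed to test compound in culture medium for 24 h. RNA was precipitated by centrifugation at 12,000×g for 10 min at 4 °C, washed with 75% ethanol, air-dried and dissolved in nuclease-free water before qPCR.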

[5] = test system: rhodopsin mutants (T4R, P23H, P53R, C110Y, D190N, P267L); assay type: cell-based, mouse; details: U2OS cells; T4R, P23H, P53R, C110Y, D190N, P267L mutants
Outline: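 U2OS stable lines expressed WT or mutant mouse rhodopsin fused to Venus. Cells were transfected with pcDNA3.1 Zeo constructs, kept 48 h in DMEM/10% FBS, then selected with 400 μg/mL Zeocin. Stable cells were treated with test compound at 10 μM and immunostained for rhodopsin.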

[6] = test system: WT rhodopsin fused with Renilla luciferase; assay: Rluc reporter counter assay in Hek293; assay type: cell-based, mouse; details: DMSO = 0%, 1 mM Evans Blue = -100%; NA = no dose response effect
Outline: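 HEK293 cells stably expressing WT rhodopsin–Rluc, run as the HTS reporter assay: cells spun 300 × g 30 s, cultured overnight at 37 °C, 5% CO2; test compound in DMSO pin-transferred. ViviREN (50 μM solution in PBS) added, 1 h dim light, room temperature; luminescence read. Score = (RLU_compound − RLU_DMSO)/(RLU_DMSO − RLU_Evans Blue) ×100; 10 μM triplicates and dose-response.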

[7] = target: T1, P23H rhodopsin; assay: Rhodopsin dot blot of NIH3T3; assay type: cell-based; details: NIH3T3(RHO^P23H/GFP) cells, 10 μM, 24 h, vs DMSO control
Outline: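 NIH3T3(RHO^P23H/GFP) cells were seeded at 2.5 × 10⁴/well in 96-well plates, attached 4 h, then given medium with 2× test compound to reach 10 μM final for 24 h. Cells were PBS-washed and lysed in RIPA with protease inhibitors plus 6 s sonication. Of each well's lysate, 90% was dotted on nitrocellulose, air-dried and probed with 0.1 μg/mL HRP-1D4. Densitometry was normalized to DMSO.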

[8] = both NIH3T3(RHO^P23H/GFP) and NIH3T3(RHO^WT/GFP) cells

Structure (SMILES)	Rluc assay Hek293 (RHO^P23H-Rluc) Efficacy [1]	EC50 [1]	BTN-AHA labeled P23H rhodopsin at 24 h of chase in comparison to DMSO control [2]	Image-based assay NIH3T3 (RHO^P23H/GFP) Efficacy [3]	EC50 [3]	Rho protein level (Dot blot) [7]	Rate of Rho^P23H degradation (Pulse-chase) [2]	Rho mRNA level (qPCR) [4]	WT and P23H rhodopsin transcripts in comparison to DMSO control [4, 8]	Immunofluorescence intensities of rhodopsin mutants [5]	Rluc assay Hek293 (RHO^WT-Rluc) Efficacy [6]	Increase of rhodopsin transcripts compared to DMSO control [4, 8]
CC(=O)OC(CC(=O)O)C[N+](C)(C)C (stereo not drawn) [CL-002]	−86.1%	2000 nM	significantly reduced	−61.0%	1600 nM	Down		Down	reduced non-selectively	reduced	−62.0%	
NCC(=O)COP(=O)(O)O [CL-005]	−78.2%	6600 nM	significantly reduced	−72.7%	1300 nM	Down				reduced	−57.9%	up to 2 fold
O=[N+]([O-])c1ccc(Cl)c([N+](=O)[O-])c1 [CL-006]	−66.2%	1700 nM		−76.4%	2200 nM	Down	No Change	Down	reduced non-selectively		−42.9%	
CCn1cnc2c(N)ncnc21 [CL-007]	−72.5%	13000 nM	significantly reduced	−72.7%	2900 nM	Down		Down	reduced non-selectively	reduced	−51.7%	

The next compounds have a lower EC50 [1] than those just listed; values first:

Rluc assay Hek293 (RHO^P23H-Rluc) Efficacy [1]	EC50 [1]	BTN-AHA labeled P23H rhodopsin at 24 h of chase in comparison to DMSO control [2]	Image-based assay NIH3T3 (RHO^P23H/GFP) Efficacy [3]	EC50 [3]	Rho protein level (Dot blot) [7]	Rate of Rho^P23H degradation (Pulse-chase) [2]	Structure (SMILES)	Rho mRNA level (qPCR) [4]	WT and P23H rhodopsin transcripts in comparison to DMSO control [4, 8]	Immunofluorescence intensities of rhodopsin mutants [5]	Rluc assay Hek293 (RHO^WT-Rluc) Efficacy [6]	Increase of rhodopsin transcripts compared to DMSO control [4, 8]
−68.6%	1600 nM		−70.7%	470 nM	Down	No Change	CC(O)CN (stereo not drawn) [CL-004]	Down	reduced non-selectively		−45.5%	
−69.4%	1100 nM	significantly reduced	−83.6%	2100 nM	Down		CC(=O)OC(CC(=O)[O-])C[N+](C)(C)C (stereo not drawn) [CL-001]	Down	reduced non-selectively	reduced	−44.3%	
−89.5%	930 nM		−70.1%	1600 nM	Down	No Change	CCC(C)(O)C(O)C(=O)O (stereo not drawn) [CL-008]	Down	reduced non-selectively		−52.7%	
−65.3%	890 nM		−46.1%	600 nM	Down	No Change	O=C(O)C1=CC=CC(O)C1O (stereo not drawn) [CL-003]	Down	reduced non-selectively		−37.7%	
